Source: paper PMC3076219 (European journal of immunology, 2009)
Entries after “also recorded” stand apart in the source; their conditions may differ.

How the values were obtained:
[1] = test system: neutrophils; conditions: ref [27]; cited from earlier work
[2] = test system: neutrophils; conditions: cited from earlier work
[3] = test system: monocytes; experiment: Migration of monocytes, 24-well Transwell; type: cell-based, human; conditions: LL-37 5 µM, Fig. 7F
Outline: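 CFSE-labelled monocytes or THP-1 cells (5 µM, 5 min RT) at 2×10^6/mL in phenol-red-free RPMI 1640 with 1% FBS went in the Transwell upper chamber (3-µm pores). Stimuli in the lower chamber included CXCL1 50 nM, WKYMVm 5 µM and ATP/BzATP 50 µM. Cells were used with or without 20 min preincubation with 10 µM CXCR2 antagonist. Incubation at 37 °C lasted 90 min for monocytes and 2 h for THP-1. Lower-well cells were read at 495 nm against a standard curve, in quadruplicate.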

[4] = test system: neutrophils; experiment: Neutrophil migration, 24-well Transwell; type: cell-based, human; conditions: Fig. 6H
Outline: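 CFSE-labelled human neutrophils (5 µM, 5 min RT) at 5×10^6/mL in phenol-red-free RPMI 1640 with 1% FBS went in the Transwell upper chamber (3-µm pores). The lower chamber held test peptide (1 or 5 µM) or medium. Some cells were first preincubated 20 min with 10 µM CXCR2 antagonist. After 1 h at 37 °C, migrated cells were read at 495 nm against a standard curve. Quadruplicate; unpaired t-test.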

[5] = test system: neutrophils; experiment: Calcium mobilization of neutrophils; type: cell-based, human
[6] = test system: CXCR1; conditions: indirect, inside-out signaling; ref [16]; cited from earlier work
[7] = test system: CXCR2; conditions: indirect, inside-out signaling; ref [16]; cited from earlier work
[8] = test system: THP-1 cells; experiment: Calcium mobilization in THP-1 cells; type: cell-based; conditions: Fig. 7C
Outline: (§1)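 Peripheral blood monocytes (kit-isolated from PBMC, CD14-checked) or THP-1 cells at 10^7/mL were loaded with 5 µM Indo-1-AM for 7 min at 37 °C, then held 10 min at RT and washed in cold PBS. Cells were run at 2×10^6/mL in KRP (PBS, 1.5 mM CaCl2, 1.5 mM MgSO4). After baseline they got a first stimulus, then a second. Flow cytometry used 351 nm excitation and the 405:485 nm ratio, gating live cells. Three independent experiments.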

[9] = test system: CXCR2; experiment: CXCR2 surface expression on monocytes; type: cell-based, human; conditions: Supporting information Fig. 2
[10] = test system: CXCR1; experiment: CXCR1 surface expression on neutrophils, flow cytometry; type: cell-based, human; conditions: WKYMVm 1 µM, 10 µM, 100 µM; 3h; Fig. 2B
Outline: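 Human blood neutrophils were isolated by dextran sedimentation and Ficoll (>95% CD16+) and held at 5×10^6/mL in RPMI 1640 with 1% FBS. They were treated 3h with a dose series (test peptide 1–10 µM; chemokines 1, 5, 10, 50 nM) or with 5 µM for 0.5–3h. Cells were blocked in 10% human serum and stained with anti-CXCR1-APC/anti-CXCR2-FITC or anti-P2X7-FITC, plus anti-CD16. Read-out was flow cytometry GMFI.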

[11] = test system: CXCR2; experiment: CXCR2 surface expression on neutrophils, flow cytometry; type: cell-based, human; conditions: WKYMVm 1 µM, 10 µM, 100 µM; 3h; Fig. 2B
[12] = test system: monocytes; experiment: Calcium mobilization in monocytes; type: cell-based, human; conditions: ATP or WKYMVm first, then LL-37; Fig. 7D
Outline: as §1

[13] = test system: neutrophils; experiment: Cross-desensitization of calcium mobilization of neutrophils; type: cell-based, human; conditions: WKYMVm first
[14] = test system: FPR2; experiment: FPR2 surface expression on monocytes; type: cell-based, human; conditions: Supporting information Fig. 2
[15] = test system: neutrophils; conditions: ref [66]; cited from earlier work

For `O=C(Nc1ccc([N+](=O)[O-])cc1O)Nc1ccccc1Br` [SB225002], the “inhibition of [Ca2+]i of neutrophils treated with CXCL1 or CXCL8” value [1] is given as “dose dependent inhibition”, the “inhibition of neutrophil migration with CXCL1 or CXCL8” value ([2]; SB225002, ref [27]) is given as “dose dependent inhibition” and the “inhibition of CXCL1 and CXCL7 stimulated neutrophil migration” value ([2]; ref [27]) is given as “completely inhibited”. For the same compound, the “inhibition of CXCL8 stimulated neutrophil migration” value ([2]; ref [27]) was “partially inhibited”, the “inhibition of LL-37-stimulated monocyte migration” value ([3]; SB225002 10 µM, 20 min preincubation) was “blocked” and the “migration of SB225002 treated controls” value ([4]; SB225002 10 µM without LL-37) was “did not interfere with cell migration”. The “inhibition of LL-37-induced neutrophil migration” value ([4]; SB225002 10 µM, 20 min pretreatment, LL-37 5 µM, p<0.05) was “completely inhibited; also recorded: completely block”, the “reduction of [Ca2+]i for LL-37” value ([5]; SB225002 10 µM, then 180 s later LL-37 5 µM, Fig. 6A) was > 90% and the “inhibition of calcium mobilization for ATP” value ([5]; SB225002 10 µM, ATP 5 µM, Fig. 6F) was “not for fMLF (Fig. 6E), ATP”. The “inhibition of calcium mobilization for CXCL1” value ([5]; SB225002 10 µM, CXCL1 10 nM, Fig. 6C) was “complete inhibition”, the “inhibition of calcium mobilization for CXCL7” value ([5]; SB225002 10 µM, CXCL7 10 nM, Fig. 6B) was “complete inhibition” and the “inhibition of CXCL8 stimulation ([Ca2+]i)” value ([5]; SB225002 10 µM, CXCL8 10 nM, Fig. 6D) was “about 50%”. The “inhibition of calcium mobilization for WKYMVm” value ([5]; SB225002 10 µM, WKYMVm 5 µM, Fig. 6G) was “not for fMLF (Fig. 6E), ATP (Fig. 6F) or WKYMVm” and the “inhibition of calcium mobilization for fMLF” value ([5]; SB225002 10 µM, fMLF 100 nM, Fig. 6E) was “not for fMLF”.

For TNFα, the CXCR1 down-regulation [6] is given as “cause down-regulation of CXCR2 and CXCR1” and the CXCR2 down-regulation [7] is given as “cause down-regulation of CXCR2 and CXCR1”.

In the case of WKYMVm [reference compound], the “calcium signal in THP-1 cells” value [8] is reported as “but not WKYMVm gives a robust calcium signal”, the “block of LL-37 induced signal by WKYMVm pretreatment” value ([8]; WKYMVm first, then LL-37, THP-1) is reported as “does not block the LL-37 induced signal” and the “CXCR2 down-regulation on monocytes” value [9] is reported as “down regulated FPR2 and CXCR2”. For the same compound, the CXCR1 surface expression [10] was “caused down-regulation of both CXCR2 and CXCR1 expression with similar kinetics”, the CXCR2 surface expression [11] was “caused down-regulation of both CXCR2 and CXCR1 expression with similar kinetics” and the “stimulation of migration of monocytes” value ([3]; CXCL1 50 nM, WKYMVm 5 µM, ATP 50 µM, BzATP 50 µM, 90 min, 37°C) was “only LL-37 stimulated migration of monocytes”. For the same compound, the “cross-block of LL-37 stimulated calcium mobilization in monocytes” value [12] was “neither ATP nor WKYMVm cross-block LL-37 stimulated calcium mobilization”, the “cross-desensitization of CXCL1 response by WKYMVm” value ([13]; then CXCL1, Supporting information Fig. 3E-F) was “this was the case for CXCL1” and the “cross-desensitization of LL-37 response by WKYMVm” value ([13]; then LL-37, Supporting information Fig. 3C-D) was “able to block LL-37 stimulated calcium mobilization”. The “calcium flux response in the absence of extracellular Ca2+” value ([5]; PBS without calcium and magnesium, LL-37 5 µM, WKYMVm 5 µM, ATP 5 µM, Fig. 3C) was “capable of generating a calcium flux response” and the “FPR2 down-regulation on monocytes” value [14] was “down regulated FPR2 and CXCR2”.

In the case of pertussis toxin [PTX], the “block of CXCL8, fMLF, LTB4, CXCL6, and MNCF stimulated neutrophil migration” value ([2]; ref [33], [63], [65]) is given as “able to block” and the “block of FPR- and CXCR-induced oxidase activity of neutrophils” value [15] is given as “able to block”.
